Measurements as given in paper PMC6427047 (Cell chemical biology, 2017).

Columns and labels:
[1] = tested on: 8 selected kinases; assay: Immunoblot validation of kinase degradation in MOLM-14 cells; type: cell-based, Human; conditions: pretreatment then 4-hour co-treatment with TL12-186
Summary of the method: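 MOLM-14 cells were exposed to test compound for 4 h, then lysed. Lysates were cleared by max-speed centrifugation at 4°C for 10 min. Protein was quantified by BCA and normalized. Samples were mixed with LDS sample buffer containing fresh 10% 2-mercaptoethanol and immunoblotted for the target kinases.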

[2] = molecular target: T1, FLT3 (Homo sapiens, UniProt P36888); assay: Immunoblot in MOLM-14 cells; type: cell-based
T1 sequence (P36888 610-943 limits assumed): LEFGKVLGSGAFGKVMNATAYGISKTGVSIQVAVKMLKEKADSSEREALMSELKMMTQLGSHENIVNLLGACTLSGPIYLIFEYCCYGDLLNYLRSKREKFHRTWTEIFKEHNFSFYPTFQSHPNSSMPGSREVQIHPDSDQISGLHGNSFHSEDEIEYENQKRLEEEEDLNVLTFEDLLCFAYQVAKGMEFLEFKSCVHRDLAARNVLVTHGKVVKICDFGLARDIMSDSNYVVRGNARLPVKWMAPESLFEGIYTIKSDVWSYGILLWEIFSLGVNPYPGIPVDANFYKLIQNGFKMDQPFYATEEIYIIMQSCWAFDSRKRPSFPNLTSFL

[3] = tested on: WT and CRBN−/− MOLM-14 and MOLT-4 cells; assay: 2-day proliferation assays, WT and CRBN−/− cells; type: cell-based, Human; conditions: CRBN−/− MOLM-14 and MOLT-4, 2-day

## NS(=O)(=O)OC[C@@H]1C[C@@H](n2ccc3c(N[C@H]4CCc5ccccc54)ncnc32)C[C@@H]1O [MLN4924]
[1]
  effect of 4-hour pretreatment on TL12-186-induced kinase degradation: reverse the degradation effect of TL12-186

## CCN(CC)CCCC(C)Nc1ccnc2cc(Cl)ccc12 (centres unmarked) [chloroquine]
[2]
  rescue of TL12-186-induced FLT3 degradation by autophagy inhibition: cannot significantly rescue the degradation of FLT3

## Nc1cccc2c1C(=O)N(C1CCC(=O)NC1=O)C2=O (centres unmarked) [pomalidomide]
[1]
  effect of 4-hour pretreatment on TL12-186-induced kinase degradation: reverse the degradation effect of TL12-186

## CC(C)S(=O)(=O)c1ccccc1Nc1nc(Nc2ccc(N3CCC(N4CCN(C)CC4)CC3)cc2)ncc1Cl [TL13-87]
[3]
  inhibition of cellular proliferation in CRBN−/− cells: more potent inhibition of cellular proliferation relative to the degrader molecules

## CC(C)C[C@H](NC(=O)[C@H](CCc1ccccc1)NC(=O)CN1CCOCC1)C(=O)N[C@@H](Cc1ccccc1)C(=O)N[C@@H](CC(C)C)C(=O)[C@@]1(C)CO1 [carfilzomib]
[1]
  effect of 4-hour pretreatment on TL12-186-induced kinase degradation: reverse the degradation effect of TL12-186
